The values that follow come from ChEMBL document CHEMBL4002606, “Discovery of FZU-03,010 as a self-assembling anticancer amphiphile for acute myeloid leukemia” (Bioorg Med Chem Lett, 2017).

Data set [1] deals with HL-60. Kind of data set: Induction of apoptosis in human HL60 cells assessed as early apoptotic cells at 2 uM after 24 hrs by Annexin V-PE/7AAD staining based flow cytometry (reference value: 4.42%). In kind it is functional. (In flow cytometry, cells or beads pass a laser one at a time.)
In data set [2] the test system is HL-60. Kind of data set: Growth inhibition of human HL60 cells at 20 uM after 48 hrs by MTT assay relative to control. In kind it is functional. As to conditions: HL-60, 48 h, read-out: GI. For orientation: Tetrazolium assays rely on reduction of a dye to a coloured formazan, in cell work by metabolically active cells.
Data set [3] has as its system HL-60. Nature of the data set: Induction of apoptosis in human HL60 cells assessed as live cells at 2 uM after 24 hrs by Annexin V-PE/7AAD staining based flow cytometry (reference value: 90.9%). In kind it is functional.
Data set [4] concerns HL-60. Nature of the data set: Growth inhibition of human HL60 cells after 48 hrs by MTT assay. In kind it is functional, cell-based. As to conditions: HL-60, 48 h. In a few lines:
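HL-60 human promyelocytic leukemia cells; proliferation inhibition of the cells measured and reported as IC50; values are mean ± SE of at least three independent experiments.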

Data set [5] relates to HL-60. Kind of data set: Growth inhibition of human HL60 cells at 0.63 uM after 48 hrs by MTT assay relative to control. In kind it is functional. To be noted: HL-60, 48 h, read-out: GI.
In data set [6] the test system is HL-60. Nature of the data set: Growth inhibition of human HL60 cells at 40 uM after 48 hrs by MTT assay relative to control. In kind it is functional. As to conditions: HL-60, 48 h, read-out: GI.
In data set [7] the test system is HL-60. Nature of the data set: Growth inhibition of human HL60 cells at 1.25 uM after 48 hrs by MTT assay relative to control. In kind it is functional. To be noted: HL-60, 48 h, read-out: GI.
Data set [8] has as its system HL-60. Kind of data set: Growth inhibition of human HL60 cells at 2.5 uM after 48 hrs by MTT assay relative to control. As to conditions: HL-60, 48 h, read-out: GI. In kind it is functional.
Data set [9] relates to HL-60. Nature of the data set: Induction of apoptosis in human HL60 cells assessed as late apoptotic cells at 2 uM after 24 hrs by Annexin V-PE/7AAD staining based flow cytometry (reference value: 3.64%). In kind it is functional.
Data set [10] can be described thus: Stability of the compound in DMSO/deionized water post nanoparticle formation after 3 weeks. Type of data set: physicochemical. To be noted: 504 h.
The subject of data set [11] is HL-60. Kind of data set: Induction of apoptosis in human HL60 cells assessed as necrotic cells at 2 uM after 24 hrs by Annexin V-PE/7AAD staining based flow cytometry (reference value: 1.08%). In kind it is functional.
Data set [12] relates to HL-60. Nature of the data set: Growth inhibition of human HL60 cells at 5 uM after 48 hrs by MTT assay relative to control. Type of data set: functional. To be noted: HL-60, 48 h, read-out: GI.
For data set [13], the system named is HL-60. Kind of data set: Growth inhibition of human HL60 cells at 10 uM after 48 hrs by MTT assay relative to control. As to conditions: HL-60, 48 h, read-out: GI. Type of data set: functional.
For data set [14], the system named is HL-60. Kind of data set: Induction of apoptosis in human HL60 cells assessed as PARP cleavage up to 10 uM after 24 hrs by Western blot method. In kind it is functional, cell-based. In short, it runs like this: (§1)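 HL-60 cells treated at different concentrations; lysates probed with specific antibodies against procaspase-3, cleaved caspase-9, PARP, Bcl-2, phospho-P70S6K and phospho-Akt; actin used as loading control.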

Data set [15] relates to HL-60. Kind of data set: Induction of apoptosis in human HL60 cells assessed as necrotic cells at 10 uM after 24 hrs by Annexin V-PE/7AAD staining based flow cytometry (reference value: 1.08%). In kind it is functional.
The subject of data set [16] is HL-60. Nature of the data set: Induction of apoptosis in human HL60 cells assessed as early apoptotic cells at 10 uM after 24 hrs by Annexin V-PE/7AAD staining based flow cytometry (reference value: 4.42%). Type of data set: functional.
For data set [17], the system named is HL-60. Kind of data set: Induction of apoptosis in human HL60 cells assessed as live cells at 10 uM after 24 hrs by Annexin V-PE/7AAD staining based flow cytometry (reference value: 90.9%). In kind it is functional.
For data set [18], the system named is HL-60. Nature of the data set: Induction of apoptosis in human HL60 cells assessed as downregulation of procaspase-3 expression after 24 hrs by Western blot method. In kind it is functional, cell-based. In a few lines: as §1
Background: A western blot detects proteins with antibodies after separation by electrophoresis.

For data set [19], the system named is HL-60. Kind of data set: Induction of apoptosis in human HL60 cells assessed as downregulation of Bcl2 expression up to 10 uM after 24 hrs by Western blot method. In kind it is functional, cell-based. In a few lines:
as §1

Data set [20] deals with HL-60. Kind of data set: Induction of apoptosis in human HL60 cells assessed as caspase-9 cleavage after 24 hrs by Western blot method. Type of data set: functional, cell-based. In a few lines: as §1
For data set [21], the system named is HL-60. Kind of data set: Induction of apoptosis in human HL60 cells assessed as late apoptotic cells at 10 uM after 24 hrs by Annexin V-PE/7AAD staining based flow cytometry (reference value: 3.64%). Type of data set: functional.
In data set [22] the target is Serine/threonine-protein kinase mTOR (Homo sapiens) (UniProt P42345). Nature of the data set: Inhibition of mTOR in human HL60 cells assessed as reduction in P70S6K phosphorylation at Thr389-residue up to 10 uM after 24 hrs by Western blot method. Type of data set: cell-based. In short, it runs like this: as §1
Data set [23] is filed under the species Homo sapiens. Nature of the data set: Inhibition of PI3K in human HL60 cells assessed as reduction in Akt phosphorylation at Ser473-residue up to 10 uM after 24 hrs by Western blot method. In kind it is cell-based. In short, it runs like this:
as §1

Each structure is given as a SMILES string. Activity calls are given as the source filed them. The rule behind the calls is not given here.

As to `C[C@H]1[C@H](C)CC[C@]2(C(=O)N3CCNCC3)CC[C@]3(C)C(=CC[C@@H]4[C@@]5(C)Cc6cn[nH]c6C(C)(C)[C@@H]5CC[C@]43C)[C@H]12`, the Activity in data set [1] came out at 19.1%; in data set [3], 76.5%; in data set [9], 3.89%; in [11], 0.439%. For the same compound, in data set [2], the inhibition of growth at 20 µM stood at 93.5%. Besides, in data set [4], the IC50 was 0.91 µM. The inhibition of growth at 0.63 µM in data set [5] worked out at 14.7%. Further, the inhibition of growth at 40 µM in [6] is 94%. Further, in data set [7], the inhibition of growth at 1.25 µM stood at 66.4%. In addition, the inhibition of growth at 2.5 µM in data set [8] amounted to 86%. Besides, in [10], the Stability result is “Stable”. The inhibition of growth at 5 µM in data set [12] was 91.6%. For the same compound, in data set [13], the inhibition of growth at 10 µM amounted to 95%.
For `C[C@H]1[C@H](C)CC[C@]2(C(=O)O)CC[C@]3(C)C(=CC[C@@H]4[C@@]5(C)Cc6c[nH]nc6C(C)(C)[C@@H]5CC[C@]43C)[C@H]12`, the result in [14] and in data set [19] was Active. The inhibition of growth at 20 µM in data set [2] amounted to 93.2%. In addition, the Activity in [15] was 0.231%; in data set [16] it was 19.5%; in data set [17] it was 76.3%; in [18], “Dose-dependent effect”; in data set [20], “Dose-dependent effect”; in data set [21] it was 3.98%. Also, the IC50 in [4] stood at 6.26 µM. Besides, in data set [5], the inhibition of growth at 0.63 µM came to 5.36%. In addition, the inhibition of growth at 40 µM in data set [6] amounted to 94.7%. The inhibition of growth at 1.25 µM in data set [7] stood at 7.54%. Moreover, the inhibition of growth at 2.5 µM in [8] is 8.55%. Besides, the inhibition result in [22] and in [23] was “Active” in each case. In addition, in [12], the inhibition of growth at 5 µM was 16.3%. Also, the inhibition of growth at 10 µM in data set [13] was 79.5%.

What is called IC50 is the concentration needed to halve the response being measured. A low value points to higher potency.
